Results as given in ChEMBL document CHEMBL3045289, “Molecular docking and three-dimensional quantitative structure-activity relationship studies on the binding modes of herbicidal 1-(substituted phenoxyacetoxy)alkylphosphonates to the E1 component of pyruvate dehydrogenase” (J Agric Food Chem, 2007).

Tested on: Cucumis sativus
Test: Herbicidal activity against Cucumis sativus (cucumber) seeds assessed as inhibition of cucumber root at 28 degC for 3 days with 10 hr of lighting and 14 h in the dark
Assay type: functional, organism-based
Summary of the method: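 Compound dissolved in acetone with a drop of Tween 80, then diluted with water to the required concentrations. Five mL was applied to filter paper in Petri dishes, with 10 cucumber seeds pre-soaked in water for 6 h. Taproot length was read at 72 h as percent inhibition versus control. Three replicates at each of five or six concentrations; IC50 by log-probit regression.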

Which IC50 does the source give for `COP(=O)(OC)C(C)OC(=O)COc1ccc(Cl)cc1` (stereo not drawn) here?
The IC50 was 427 nM.

With `COP(=O)(OC)C(C)OC(=O)COc1ccc(Cl)cc1C` (stereo not drawn) as the compound, how does the IC50 read?
Its IC50 is 437 nM.

Which IC50 does the source give for `COP(=O)(OC)C(C)OC(=O)COc1ccc(Cl)c(C)c1` (stereo not drawn) here?
Its IC50 is 2950 nM.

For `COP(=O)(OC)C(C)OC(=O)COc1cc(C)ccc1Cl` (stereo not drawn), which IC50 is on record?
The IC50 was 49000 nM.

How did the IC50 turn out when `COP(=O)(OC)C(C)OC(=O)COc1cccc(Cl)c1Cl` (stereo not drawn) was run?
Its IC50 is 209000 nM.

How did the IC50 turn out when `COP(=O)(OC)C(C)OC(=O)COc1cccc(F)c1` (stereo not drawn) was run?
Its IC50 is 112000 nM.

For `COP(=O)(OC)C(C)OC(=O)COc1ccc(F)cc1` (stereo not drawn), which IC50 is on record?
Its IC50 is 1510 nM.

With `COP(=O)(OC)C(OC(=O)COc1cccc(F)c1)C(Cl)(Cl)Cl` (stereo not drawn) as the compound, how does the IC50 read?
The IC50 was 83200 nM.

`COP(=O)(OC)C(OC(=O)COc1ccc(F)cc1)C(Cl)(Cl)Cl` (stereo not drawn) was tested. Which IC50 did it give?
The IC50 was 1170 nM.

With `COP(=O)(OC)C(OC(=O)COc1ccc(Cl)cc1)C(Cl)(Cl)Cl` (stereo not drawn) as the compound, how does the IC50 read?
The IC50 was 724 nM.

With `COP(=O)(OC)C(OC(=O)COc1c(Cl)cccc1Cl)C(Cl)(Cl)Cl` (stereo not drawn) as the compound, how does the IC50 read?
Its IC50 is 115000 nM.

Which IC50 does the source give for `COP(=O)(OC)C(OC(=O)COc1cccc(Cl)c1Cl)C(Cl)(Cl)Cl` (stereo not drawn) here?
Its IC50 is 70800 nM.

How did the IC50 turn out when `COP(=O)(OC)C(OC(=O)COc1ccc(Cl)cc1C)C(Cl)(Cl)Cl` (stereo not drawn) was run?
Its IC50 is 398 nM.

How did the IC50 turn out when `COP(=O)(OC)C(OC(=O)COc1ccc(Cl)c(C)c1)C(Cl)(Cl)Cl` (stereo not drawn) was run?
Its IC50 is 3470 nM.

How did the IC50 turn out when `COP(=O)(OC)C(OC(=O)COc1cc(C)ccc1Cl)C(Cl)(Cl)Cl` (stereo not drawn) was run?
The IC50 was 75900 nM.

With `COP(=O)(OC)C(OC(=O)COc1cccc(C(F)(F)F)c1)c1cccc(Cl)c1` (stereo not drawn) as the compound, how does the IC50 read?
The IC50 was 14500 nM.

`COP(=O)(OC)C(OC(=O)COc1cccc(C(F)(F)F)c1)c1ccc(Cl)c(Cl)c1` (stereo not drawn) was tested. Which IC50 did it give?
Its IC50 is 8320 nM.

`COP(=O)(OC)C(OC(=O)COc1cccc(C(F)(F)F)c1)c1ccc(C)cc1` (stereo not drawn) was tested. Which IC50 did it give?
The IC50 was 7410 nM.

With `COP(=O)(O)C(OC(=O)COc1ccc(Cl)cc1Cl)c1ccco1` (stereo not drawn) as the compound, how does the IC50 read?
The IC50 was 447 nM.

`COP(=O)(O)C(OC(=O)COc1ccc(Cl)cc1Cl)c1ccccn1` (stereo not drawn) was tested. Which IC50 did it give?
Its IC50 is 575 nM.

`COP(=O)(O)C(OC(=O)COc1ccc(Cl)cc1Cl)c1ccccc1` (stereo not drawn) was tested. Which IC50 did it give?
Its IC50 is 955 nM.

How did the IC50 turn out when `COP(=O)(O)C(OC(=O)COc1ccc(Cl)cc1Cl)c1ccccc1Cl` (stereo not drawn) was run?
Its IC50 is 912 nM.

With `COP(=O)(O)C(OC(=O)COc1ccc(Cl)cc1Cl)c1ccc(Cl)cc1` (stereo not drawn) as the compound, how does the IC50 read?
Its IC50 is 1320 nM.

For `COP(=O)(O)C(OC(=O)COc1ccc(Cl)cc1Cl)c1ccc(Cl)cc1Cl` (stereo not drawn), which IC50 is on record?
The IC50 was 1020 nM.

How did the IC50 turn out when `COP(=O)(O)C(OC(=O)COc1ccc(Cl)cc1Cl)c1ccc(Cl)c(Cl)c1` (stereo not drawn) was run?
The IC50 was 891 nM.

With `COc1ccc(C(OC(=O)COc2ccc(Cl)cc2Cl)P(=O)(O)OC)cc1` (stereo not drawn) as the compound, how does the IC50 read?
Its IC50 is 955 nM.

How did the IC50 turn out when `COP(=O)(O)C(OC(=O)COc1ccc(Cl)cc1Cl)c1ccc(F)cc1` (stereo not drawn) was run?
The IC50 was 776 nM.

With `COP(=O)(O)C(OC(=O)COc1ccc(Cl)cc1Cl)c1cccc([N+](=O)[O-])c1` (stereo not drawn) as the compound, how does the IC50 read?
The IC50 was 1230 nM.

`COP(=O)(O)C(OC(=O)COc1ccc(Cl)cc1Cl)c1ccc(C)cc1` (stereo not drawn) was tested. Which IC50 did it give?
Its IC50 is 1350 nM.

For `COP(=O)(OC)C(C)OC(=O)COc1c(Cl)cccc1Cl` (stereo not drawn), which IC50 is on record?
The IC50 was 100000 nM.

Which IC50 does the source give for `COP(=O)(OC)C(OC(=O)COc1cccc(F)c1)c1cccs1` (stereo not drawn) here?
The IC50 was 126000 nM.

For `COP(=O)(OC)C(OC(=O)COc1ccc(F)cc1)c1cccs1` (stereo not drawn), which IC50 is on record?
The IC50 was 2630 nM.

`COP(=O)(OC)C(OC(=O)COc1ccc(Cl)cc1Cl)c1cccs1` (stereo not drawn) was tested. Which IC50 did it give?
Its IC50 is 282 nM.

For `COP(=O)(OC)C(OC(=O)COc1ccc(Cl)cc1)c1cccs1` (stereo not drawn), which IC50 is on record?
The IC50 was 575 nM.

With `COP(=O)(OC)C(OC(=O)COc1c(Cl)cccc1Cl)c1cccs1` (stereo not drawn) as the compound, how does the IC50 read?
The IC50 was 178000 nM.

`COP(=O)(OC)C(OC(=O)COc1cccc(Cl)c1Cl)c1cccs1` (stereo not drawn) was tested. Which IC50 did it give?
The IC50 was 589000 nM.

How did the IC50 turn out when `COP(=O)(OC)C(OC(=O)COc1ccc(Cl)cc1C)c1cccs1` (stereo not drawn) was run?
Its IC50 is 468 nM.

Which IC50 does the source give for `COP(=O)(OC)C(OC(=O)COc1ccc(Cl)c(C)c1)c1cccs1` (stereo not drawn) here?
Its IC50 is 2340 nM.

`COP(=O)(OC)C(OC(=O)COc1cc(C)ccc1Cl)c1cccs1` (stereo not drawn) was tested. Which IC50 did it give?
The IC50 was 51300 nM.

How did the IC50 turn out when `COP(=O)(OC)C(OC(=O)COc1cccc(F)c1)c1ccccc1` (stereo not drawn) was run?
The IC50 was 112000 nM.

How did the IC50 turn out when `COP(=O)(OC)C(OC(=O)COc1ccc(F)cc1)c1ccccc1` (stereo not drawn) was run?
The IC50 was 1510 nM.

For `COP(=O)(OC)C(OC(=O)COc1ccc(Cl)cc1)c1ccccc1` (stereo not drawn), which IC50 is on record?
Its IC50 is 427 nM.

Which IC50 does the source give for `COP(=O)(OC)C(OC(=O)COc1c(Cl)cccc1Cl)c1ccccc1` (stereo not drawn) here?
Its IC50 is 85100 nM.

For `COP(=O)(OC)C(OC(=O)COc1cccc(Cl)c1Cl)c1ccccc1` (stereo not drawn), which IC50 is on record?
The IC50 was 229000 nM.

Which IC50 does the source give for `COP(=O)(OC)C(OC(=O)COc1ccc(Cl)cc1C)c1ccccc1` (stereo not drawn) here?
The IC50 was 355 nM.

`COP(=O)(OC)C(OC(=O)COc1ccc(Cl)c(C)c1)c1ccccc1` (stereo not drawn) was tested. Which IC50 did it give?
The IC50 was 2570 nM.

Which IC50 does the source give for `COP(=O)(OC)C(OC(=O)COc1cc(C)ccc1Cl)c1ccccc1` (stereo not drawn) here?
Its IC50 is 72400 nM.

`COP(=O)(OC)C(OC(=O)COc1cccc(C(F)(F)F)c1)c1ccccc1Cl` (stereo not drawn) was tested. Which IC50 did it give?
The IC50 was 7940 nM.

How did the IC50 turn out when `COP(=O)(OC)C(OC(=O)COc1cccc(C(F)(F)F)c1)c1ccc(Cl)cc1` (stereo not drawn) was run?
Its IC50 is 6920 nM.

With `COP(=O)(OC)C(OC(=O)COc1cccc(F)c1)c1ccco1` (stereo not drawn) as the compound, how does the IC50 read?
Its IC50 is 67600 nM.

How did the IC50 turn out when `COP(=O)(OC)C(OC(=O)COc1ccc(F)cc1)c1ccco1` (stereo not drawn) was run?
The IC50 was 1820 nM.

Which IC50 does the source give for `COP(=O)(OC)C(OC(=O)COc1ccc(Cl)cc1)c1ccco1` (stereo not drawn) here?
Its IC50 is 646 nM.

How did the IC50 turn out when `COP(=O)(OC)C(OC(=O)COc1ccc(Cl)cc1Cl)c1ccco1` (stereo not drawn) was run?
The IC50 was 339 nM.

How did the IC50 turn out when `COP(=O)(OC)C(OC(=O)COc1c(Cl)cccc1Cl)c1ccco1` (stereo not drawn) was run?
The IC50 was 324000 nM.

Which IC50 does the source give for `COP(=O)(OC)C(OC(=O)COc1cccc(Cl)c1Cl)c1ccco1` (stereo not drawn) here?
Its IC50 is 447000 nM.

`COP(=O)(OC)C(OC(=O)COc1ccc(Cl)cc1C)c1ccco1` (stereo not drawn) was tested. Which IC50 did it give?
The IC50 was 3800 nM.

For `COP(=O)(OC)C(OC(=O)COc1ccc(Cl)c(C)c1)c1ccco1` (stereo not drawn), which IC50 is on record?
Its IC50 is 3630 nM.

With `COP(=O)(OC)C(OC(=O)COc1cc(C)ccc1Cl)c1ccco1` (stereo not drawn) as the compound, how does the IC50 read?
The IC50 was 87100 nM.
